HIV Rev-RRE inh: HIV-1 Rev-RRE binding inhibitors, primary screen, biochemical, FRET, protein-RNA interaction; Rev peptide-RRE RNA binding; inhibition, % at 8 µM; 0.79% of 97,000 active; AID 704, 2007;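 active means inhibition above the screen-wide mean plus 3 SD, cut at about 35% in these data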;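 further: 0% = median DMSO wells and 100% = median Neomycin B control wells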
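Test system – labelled RRE RNA duplex and labelled Rev peptide · Signal – fluorescein-to-Cy5 FRET, 480 nm excitation · Evaluation – % inhibition of FRET ratio versus controls · Benchmarks – DMSO low control, neomycin B high control · Incubation – 5 min RNA-compound premix plus 15 min binding step, 25 °C · Medium – HEPES pH 7.5 salt buffer with EDTA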
PTPN22 inh 2: PTPN22 phosphatase inhibitors, primary screen, biochemical, DiFMUP fluorescence, 2 µM; Tyrosine-protein phosphatase non-receptor type 22 (Homo sapiens), Q9Y2R2; recombinant LYP catalytic domain; inhibition, % at 2 µM; 0.21% of 96,000 active; AID 640, 2007;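 active means inhibition at 2 µM at or above a set limit, the screen mean plus 3 SD, cut at about 24% in these data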;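 further: 0% = DMSO with enzyme and 100% = enzyme fully blocked by orthovanadate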
PLK1 inh: human PLK1 kinase inhibitors, primary screen, biochemical, TR-FRET | Serine/threonine-protein kinase PLK1 (Homo sapiens), P53350 | recombinant PLK1 kinase, TR-FRET peptide phosphorylation | inhibition, % at 10 µM | 0.53% of 97,000 active;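 active means inhibition of 50% or more in the single-concentration screen; inactive means inhibition below 50%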;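 further: 0% = DMSO max control and 100% = H-89 dihydrochloride min control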
Target sequence (P53350 whole entry, looked up): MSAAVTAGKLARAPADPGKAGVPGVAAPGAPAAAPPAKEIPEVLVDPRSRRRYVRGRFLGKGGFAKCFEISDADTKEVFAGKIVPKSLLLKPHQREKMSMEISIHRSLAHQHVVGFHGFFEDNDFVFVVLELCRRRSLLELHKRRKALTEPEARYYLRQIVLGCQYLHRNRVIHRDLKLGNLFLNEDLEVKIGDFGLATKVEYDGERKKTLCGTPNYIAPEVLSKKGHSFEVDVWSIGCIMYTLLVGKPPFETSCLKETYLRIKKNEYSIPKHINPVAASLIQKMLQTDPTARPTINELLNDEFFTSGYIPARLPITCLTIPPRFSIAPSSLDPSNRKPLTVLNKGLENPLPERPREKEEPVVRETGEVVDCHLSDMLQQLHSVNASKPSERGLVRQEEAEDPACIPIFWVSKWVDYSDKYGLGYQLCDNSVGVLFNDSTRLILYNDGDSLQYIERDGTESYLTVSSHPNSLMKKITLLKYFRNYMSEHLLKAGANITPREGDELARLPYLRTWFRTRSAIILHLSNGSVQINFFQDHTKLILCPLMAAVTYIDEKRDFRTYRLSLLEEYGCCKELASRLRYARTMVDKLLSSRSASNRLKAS
PLK1 PBD inh: Plk1 polo box domain binding inhibitors, primary screen, biochemical, fluorescence polarization; Plk1 PBD phosphopeptide binding; 0.13% of 97,000 active; AID 693, 2007; Serine/threonine-protein kinase PLK1 (Homo sapiens), P53350; inhibition, %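 (tested at about 20 µM)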; in the data active means inhibition above about 34%, passing the limit was not always enough
DAT uptake mod: changed hDAT dopamine uptake under cocaine IC80, either direction, primary screen, cocaine antagonist project, cell-based, LLC-PK1 hDAT, [14C]-dopamine uptake, MLSMR | Sodium-dependent dopamine transporter (Homo sapiens), Q01959 | 1.3% of 110,000 active | B-score at 10 µM | AID 449768, 2010 | LLC-PK1 hDAT cells, [14C]-dopamine uptake with cocaine IC80; actives deviate in either direction;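 active means Z score or B-score, a plate-position-corrected score, falls beyond the plate's 99.7% confidence bounds, in either direction; inactive means both scores lie inside the 99.7% bounds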;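 further: scored against the spread of the other compound wells on the same plate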
LYP act: LYP phosphatase activators, primary screen, biochemical, DiFMUP fluorescence, 2 µM. recombinant LYP; 0 = plate median, 100 = signal doubled. activation, % at 2 µM. 0.11% of 96,000 active. AID 697, 2007;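 active means activation at 2 µM above a set limit, the mean plus 5 SD, cut at about 37% in these data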
An asterisk follows results filed as active; x = no result given; [ ] = another dose, or the depositor's remark. Most compounds without a hit are left out; they make up all but 2.7% or so of the library.

SMILES	HIV Rev-RRE inh	PTPN22 inh 2	PLK1 inh	PLK1 PBD inh	DAT uptake mod	LYP act
CCN(CC)C(=O)COc1ccc(-c2nnc(N3CCCCC3)c3ccccc23)cc1	3	-17	-12	8	2.2	15
c1ccc2c(c1)CCCN2Cc1nnnn1CC1CCCO1 (stereo not given)	55*	-12	27	-37	-0.081	7
COc1ccc(-n2c(SCCC#N)nnc2-c2cc(Cl)ccc2OC)cc1Cl	3	0	-1	32	0.29	-2
CCCCOP(=O)(OCCCC)C1(NS(=O)(=O)c2ccccc2)C=CC(=O)c2ccccc21 (stereo not given)	0	-5	-5	-9	-0.77	7
COc1ccc2c(C)cc(SCC(=O)Nc3c(C)n(C)n(-c4ccccc4)c3=O)nc2c1	4	47*	-4	-38	2.6	-46
CCCCC(=O)Nc1ccc(Cl)cn1	3	-14	-13	-16	-0.7	13
COc1ccc(S(=O)(=O)N/N=C(/C)c2cccc(NC(=O)c3ccccc3Cl)c2)cc1	5	8	-8	7	x	-4
CC(=O)Nc1cccc(NS(=O)(=O)Cc2ccc(Cl)cc2)c1	4	-4	-12	1	0.36	3
CCOC(=O)c1cccc(NC(=O)C2CCN(S(=O)(=O)c3cccs3)CC2)c1	15	-14	-26	-19	x	16
N=c1c2c(n(Cc3ccc(F)cc3)c3c1CCC3)CCC2	-7	-4	-12	11	-5.2*	2
COC(=O)c1c(C)[nH]c(C)c1C(=O)c1ccccc1Cc1ccccc1	x	x	x	x	0.41	x
COc1ccc(CCNC(=O)C/C(C)=N/NC(=O)c2ccc(N)cc2)cc1OC	4	-11	-5	-23	-3.1*	9
OCCCc1nc2n(n1)C(c1ccccc1)C=C(c1ccc(F)cc1)N2 (stereo not given)	34	1	-14	-18	1.6	-1
COC(=O)[C@@H]1C[C@@]2(O)[C@H](O)[C@H](O)[C@H](O)C[C@H]2N1Cc1ccc(-c2ccccc2)cc1	x	x	x	x	0.57	x
CC1CCc2nn(CC(=O)NCCC3=CCCCC3)cc2C1 (stereo not given)	x	x	x	x	7.5*	x
CCN(CCO)C(=O)CC(c1ccccc1)c1cc(Br)ccc1O (stereo not given)	2	7	-15	-7	1.2	-4
CCN(CC)S(=O)(=O)c1ccc(NC2c3ccccc3C(=O)N2Cc2ccc3c(c2)OCO3)cc1 (stereo not given)	7	x	66*	9	0.051	x
Cc1c(-n2cc(C(=O)c3ccccc3O)cc(C#N)c2=O)c(=O)n(-c2ccccc2)n1C	57*	6	-8	-6	x	-8
O=C(NCCc1c[nH]c2ccccc12)c1ccc(S(=O)(=O)NCc2ccco2)cc1	-1	-5	-4	8	-7.7*	3
Clc1cccc(Nc2c3c(nc4ncnn24)CCC3)c1	0	6	54*	-11	0.057	-8
CCN(CC)S(=O)(=O)c1cccc(C(=O)NC(C(=O)Nc2nnc(C)s2)C(C)C)c1 (stereo not given)	6	8	-5	-10	0.87	-6
O=C(O)[C@H](CO)Nc1ncnc2sc3c(c12)CCC3	7	4	-2	-3	x	-2
CCN(CC)c1ccc(/C=c2/sc3nnc(-c4ccccc4C)n3c2=O)cc1	118*[fluorescence artefact?]	10	-36	-185	0.23	-7
CCOc1ccccc1C1C(C(N)=O)=C(C)Nc2nc(CCCO)nn21 (stereo not given)	3	-5	-9	-1	-0.61	1
CCN(CC)c1ccc2c(c1)oc(=O)c1c(Cl)cc(=O)oc12	129*[fluorescence artefact?]	-4	-10	-67	-0.39	4
SMILES	HIV Rev-RRE inh	PTPN22 inh 2	PLK1 inh	PLK1 PBD inh	DAT uptake mod	LYP act
COC(=O)C1C2C=CC3(CN(c4cccc(C)c4)C(=O)C13)O2 (stereo not given)	7	10	-5	8	x	-10
CCCCCCc1cc2cc(-c3nnc(-c4cc(OC)c(OC)c(OC)c4)o3)c(=O)oc2cc1O	135*[fluorescence artefact?]	43*	-11	-149	1.2	-43
Cc1nn(C)c(Oc2ccccc2)c1CCNS(=O)(=O)c1ccccc1	8	x	-17	-11	-0.037	x
CCn1nnnc1SCC(=O)NCc1ccco1	2	-7	-1	2	-8.8*	5
CCC1SC2=NC(C)=C(C(=O)OCCOC)C(/C=C/c3ccccc3OC)N2C1=O (stereo not given)	9	0	-5	10	-7.6*	-3
O=c1cc(N2CCN(c3ccc(F)cc3)CC2)[nH]c(=O)n1Cc1ccc(F)cc1	0	-2	-7	13	1.2	1
CCCn1nc(NC(=O)c2ccncc2)c2cc3ccccc3nc21	8	-8	-1	-21	0.66	7
O=C(NCc1cccnc1)NC1(C(F)(F)F)Oc2ccccc2O1	3	1	4	18	-5.8*	-1
COc1ccc(/C=C2\SC(c3ccc(C)cc3)=NC2=O)cc1OC	113*[fluorescence artefact?]	0	-33	-74	-0.024	-2
CCn1c2ccccc2c2cc(NC(=O)c3ccc(Br)o3)ccc21	76*	1	5	-15	1	-4
CCOC(=O)c1c(NC(=O)CC2SC(N)=NC2=O)sc2c1CCCC2 (stereo not given)	10	-2	-9	-35	1.7	4
O=C(/C=C/c1ccc2c(c1)OCO2)N1CCOCC1	4	7	4	9	-0.29	-5
COc1ccc(-c2nc(CS(=O)CC(=O)NC3CCCc4ccccc43)c(C)o2)cc1OC (stereo not given)	5	x	69*	14	-1.4	x
CCCCNC(=O)CS(=O)Cc1nc(-c2ccc(C)cc2)oc1C (stereo not given)	0	-17	-14	6	0.71	16
COc1cc(/C=C2\SC(c3ccc(C)cc3)=NC2=O)cc(OC)c1OC	51*	-2	-13	-6	-0.93	0
COc1ccc(C)cc1NS(=O)(=O)c1ccc(NS(=O)(=O)c2ccc(NC(C)=O)cc2)cc1	8	-7	-8	-1	3.9*	6
Cc1csc(NC(=O)c2cc3c(s2)CCCC3)n1	3	14	-9	14	3.2*	-11
CCc1nc(SCc2ccc(C(=O)OC)o2)c2c(=O)n(C)c(=O)n(C)c2n1	8	8	-15	-3	-0.35	-11
CCCOC(=O)CCc1n[nH]c(=O)[nH]c1=O	5	-1	-3	12	-0.072	-1
O=C(Nc1cnc2ccccc2c1)C1COc2ccccc2O1 (stereo not given)	4	28*	-9	-13	-0.28	-29
O=C(CC1N=C2c3ccccc3N=C(SCc3ccc(F)cc3)N2C1=O)NCc1ccco1 (stereo not given)	8	19	-2	-16	0.96	-14
Cc1cccc(OCCCC(=O)N2CCCc3ccccc32)c1C	4	4	-4	-18	0.26	-1

High-throughput results as filed in PubChem BioAssay.
